According to ChEMBL document CHEMBL1129572, “Synthesis and pharmacological properties of novel 8-substituted imidazobenzodiazepines: high-affinity, selective probes for alpha 5-containing GABAA receptors” (J Med Chem, 1996):

Legend:
Homo sapiens = species: Homo sapiens; test: Relative binding affinity for GABA-A receptor alpha-5 over alpha1 subunits
Mus musculus [1] = species: Mus musculus; test: Dose required for 50% seizure of maximum number of animals; format: functional
Summary of the method: (§1)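 Adult male NIH/Swiss mice (~30 g) got a single ip injection of graded doses (up to 40 or 80 mg/kg) or vehicle, suspended in 10% diluted Emulphor:90% saline with warming and sonication. They were observed 10 min; tonic/clonic convulsions with loss of righting reflex were scored. CD50 is the dose seizing half the maximal number convulsing, by nonlinear regression.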

[2] = Binding affinity for human GABA-A receptor alpha-5--beta-2-gamma-2 expressed in L(tk-) cell membranes
Summary of the method: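 Competition binding on membranes of Ltk cells expressing human αxβ2γ2 receptors. Radioligand was [3H]Ro 15-1788, or [3H]Ro 15-4513 for α6β2γ2. Ki is the mean of two determinations differing by less than 10%.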

Mus musculus [3] = species: Mus musculus; test: Convulsant activity was evaluated in mice; format: functional; summary of the method: as §1
[4] = target: T1, GABA A receptor alpha-2/beta-2/gamma-2 (Homo sapiens, UniProt P18507+P47869+P47870); test: Binding affinity for human GABA-A receptor alpha-2-beta-2-gamma-2 expressed in L(tk-) cell membranes
T1 sequence (P47870 whole entry): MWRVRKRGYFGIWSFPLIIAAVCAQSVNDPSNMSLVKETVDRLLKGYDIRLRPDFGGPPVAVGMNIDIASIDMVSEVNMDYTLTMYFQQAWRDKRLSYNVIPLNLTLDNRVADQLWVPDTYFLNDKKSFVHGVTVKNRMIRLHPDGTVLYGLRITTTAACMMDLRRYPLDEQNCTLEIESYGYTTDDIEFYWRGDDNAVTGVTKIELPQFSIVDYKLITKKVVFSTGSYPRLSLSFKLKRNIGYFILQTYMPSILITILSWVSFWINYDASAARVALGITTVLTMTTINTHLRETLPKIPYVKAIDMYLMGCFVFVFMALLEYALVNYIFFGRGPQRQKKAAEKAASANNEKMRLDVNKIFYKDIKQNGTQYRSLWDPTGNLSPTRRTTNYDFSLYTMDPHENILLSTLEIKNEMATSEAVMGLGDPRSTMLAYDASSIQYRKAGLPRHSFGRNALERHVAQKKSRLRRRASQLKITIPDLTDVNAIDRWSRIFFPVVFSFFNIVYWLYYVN
T1 sequence (P18507 whole entry): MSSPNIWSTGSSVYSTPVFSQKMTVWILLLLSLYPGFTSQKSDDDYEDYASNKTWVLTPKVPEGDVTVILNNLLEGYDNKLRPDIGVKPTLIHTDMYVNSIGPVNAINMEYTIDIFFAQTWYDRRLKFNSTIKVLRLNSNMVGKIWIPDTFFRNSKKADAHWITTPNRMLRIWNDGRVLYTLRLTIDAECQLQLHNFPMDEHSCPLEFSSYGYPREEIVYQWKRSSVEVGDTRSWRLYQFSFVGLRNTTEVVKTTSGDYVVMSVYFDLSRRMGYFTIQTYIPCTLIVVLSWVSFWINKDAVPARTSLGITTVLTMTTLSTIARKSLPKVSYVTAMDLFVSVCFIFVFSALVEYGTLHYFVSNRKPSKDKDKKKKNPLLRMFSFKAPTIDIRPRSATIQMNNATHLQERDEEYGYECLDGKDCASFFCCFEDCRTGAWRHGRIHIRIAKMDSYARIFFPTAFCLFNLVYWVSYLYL
T1 sequence (P47869 whole entry): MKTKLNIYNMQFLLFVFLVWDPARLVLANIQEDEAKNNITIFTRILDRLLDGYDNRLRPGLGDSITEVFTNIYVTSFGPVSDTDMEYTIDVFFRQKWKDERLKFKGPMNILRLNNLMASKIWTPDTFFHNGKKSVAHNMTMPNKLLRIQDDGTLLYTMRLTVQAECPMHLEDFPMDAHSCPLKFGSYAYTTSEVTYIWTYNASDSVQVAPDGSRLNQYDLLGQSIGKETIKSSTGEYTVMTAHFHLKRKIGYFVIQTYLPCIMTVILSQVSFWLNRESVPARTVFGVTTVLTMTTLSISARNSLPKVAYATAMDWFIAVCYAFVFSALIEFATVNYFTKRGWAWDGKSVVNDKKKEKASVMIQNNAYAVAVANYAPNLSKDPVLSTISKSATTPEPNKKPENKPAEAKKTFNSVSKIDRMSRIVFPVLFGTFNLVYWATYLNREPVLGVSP

[5] = target: GABA A receptor alpha-6/beta-2/gamma-2 (Homo sapiens, UniProt P18507+P47870+Q16445); test: Binding affinity for human GABA-A receptor alpha-6-beta-2-gamma-2 expressed in L(tk-) cell membranes
GABA A receptor alpha-6/beta-2/gamma-2, sequence (Q16445 whole entry, one chain of several): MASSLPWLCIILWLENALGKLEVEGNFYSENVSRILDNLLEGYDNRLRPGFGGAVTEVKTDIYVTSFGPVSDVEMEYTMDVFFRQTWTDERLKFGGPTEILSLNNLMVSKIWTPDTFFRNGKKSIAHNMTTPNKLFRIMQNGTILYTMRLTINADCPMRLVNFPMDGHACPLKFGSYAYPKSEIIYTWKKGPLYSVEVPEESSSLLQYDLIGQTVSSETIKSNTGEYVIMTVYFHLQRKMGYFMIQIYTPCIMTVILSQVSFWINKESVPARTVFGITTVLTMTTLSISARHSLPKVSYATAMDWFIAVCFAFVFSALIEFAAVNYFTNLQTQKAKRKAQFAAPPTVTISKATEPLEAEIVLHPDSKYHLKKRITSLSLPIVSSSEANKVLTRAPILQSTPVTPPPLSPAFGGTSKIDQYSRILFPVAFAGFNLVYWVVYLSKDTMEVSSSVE

[6] = target: T2, GABA A receptor alpha-3/beta-2/gamma-2 (Homo sapiens, UniProt P18507+P34903+P47870); test: Binding affinity for human GABA-A receptor alpha-3-beta-2-gamma-2 expressed in L(tk-) cell membranes
T2 sequence (P47870 whole entry): T1 sequence (P47870 whole entry)
T2 sequence (P18507 whole entry): T1 sequence (P18507 whole entry)
T2 sequence (P34903 whole entry): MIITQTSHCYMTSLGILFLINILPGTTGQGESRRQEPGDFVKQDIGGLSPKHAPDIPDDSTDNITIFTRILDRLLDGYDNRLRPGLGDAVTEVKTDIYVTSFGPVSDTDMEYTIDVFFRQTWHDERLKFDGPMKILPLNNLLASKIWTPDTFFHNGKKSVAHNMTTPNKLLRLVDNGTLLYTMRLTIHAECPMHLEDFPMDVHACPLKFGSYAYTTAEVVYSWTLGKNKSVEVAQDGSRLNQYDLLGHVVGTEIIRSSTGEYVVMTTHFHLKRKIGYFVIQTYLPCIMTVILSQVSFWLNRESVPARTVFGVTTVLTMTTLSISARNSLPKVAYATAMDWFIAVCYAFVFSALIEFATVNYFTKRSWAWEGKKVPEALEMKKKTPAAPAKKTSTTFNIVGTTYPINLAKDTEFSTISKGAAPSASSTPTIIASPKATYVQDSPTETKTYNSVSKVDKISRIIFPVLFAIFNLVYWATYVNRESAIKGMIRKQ

[7] = target: T3, GABA-A receptor; alpha-1/beta-2/gamma-2 (Homo sapiens, UniProt P14867+P18507+P47870); test: Binding affinity for human GABA-A receptor alpha-1-beta-2-gamma-2 expressed in L(tk-) cell membranes
T3 sequence (P14867 whole entry): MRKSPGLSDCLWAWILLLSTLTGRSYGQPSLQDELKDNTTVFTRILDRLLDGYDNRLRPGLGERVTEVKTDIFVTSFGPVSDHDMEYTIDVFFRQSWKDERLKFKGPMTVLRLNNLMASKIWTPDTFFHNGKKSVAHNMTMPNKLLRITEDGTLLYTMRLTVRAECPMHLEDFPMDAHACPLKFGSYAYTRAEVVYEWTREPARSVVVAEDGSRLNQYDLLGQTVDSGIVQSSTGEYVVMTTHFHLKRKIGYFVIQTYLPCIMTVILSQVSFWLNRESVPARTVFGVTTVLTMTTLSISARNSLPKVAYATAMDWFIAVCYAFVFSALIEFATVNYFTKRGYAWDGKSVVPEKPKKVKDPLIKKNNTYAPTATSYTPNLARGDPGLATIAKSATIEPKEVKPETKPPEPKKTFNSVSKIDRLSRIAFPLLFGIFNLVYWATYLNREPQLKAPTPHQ
T3 sequence (P47870 whole entry): T1 sequence (P47870 whole entry)
T3 sequence (P18507 whole entry): T1 sequence (P18507 whole entry)

Mus musculus [8] = species: Mus musculus; test: Proconvulsant potency at which 50% of the animals (mice) convulsed 15 min after receiving PTZ.; format: functional; conditions: read-out: PD50
Summary of the method: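 Mice got a single ip dose of the ligand or vehicle, then PTZ (40 mg/kg ip) 15 min later, and were observed 10 min. N = 5–10 per group. PD50 is the dose at which 50% of animals convulsed, by nonlinear regression.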

Mus musculus [9] = species: Mus musculus; test: Anticonvulsant activity against convulsions induced by Compound 9; format: functional
Summary of the method: (§2)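 Male NIH/Swiss mice (~30 g) given graded ip doses of zolpidem, flumazenil or vehicle in 10% diluted Emulphor:90% saline. 10 min later they were challenged ip with DMCM (7.5 mg/kg) or the convulsant test ligand (20 mg/kg). Convulsions were observed; N = 5–10 per dose. ED50 came from nonlinear regression.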

Mus musculus [10] = species: Mus musculus; test: Anticonvulsant activity against convulsions induced by DMCM; format: functional; summary of the method: as §2
Mus musculus [11] = species: Mus musculus; test: Convulsant activity was evaluated; format: functional; summary of the method: as §1
[12] = target: GABA-A receptor; anion channel; test: (§3) Inhibition of [3H]flunitrazepam binding to low affinity GABA-A receptor of rat hippocampal membranes; format: cell membranes, Membrane
Summary of the method: (§4)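 Male Sprague–Dawley rat hippocampal or cerebellar membranes, washed in 50 mM Tris-citrate pH 7.4. They were incubated with ~1 nM [3H]flunitrazepam (final) plus NaCl, 120 min at 0–4 °C, then filtered. Nonspecific binding was set with 10 µM Ro 15-1788. IC50 used 8–12 concentrations; hippocampal data were fitted two-site (F test). Four experiments, mean ± SEM.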

[13] = target: T4, Gamma-aminobutyric acid receptor subunit alpha-5 (Rattus norvegicus, UniProt P19969); test: Inhibition of [3H]flunitrazepam binding to alpha5 GABA-A receptor of rat hippocampal membranes; format: cell membranes, Membrane; summary of the method: as §4
T4 sequence (P19969 whole entry): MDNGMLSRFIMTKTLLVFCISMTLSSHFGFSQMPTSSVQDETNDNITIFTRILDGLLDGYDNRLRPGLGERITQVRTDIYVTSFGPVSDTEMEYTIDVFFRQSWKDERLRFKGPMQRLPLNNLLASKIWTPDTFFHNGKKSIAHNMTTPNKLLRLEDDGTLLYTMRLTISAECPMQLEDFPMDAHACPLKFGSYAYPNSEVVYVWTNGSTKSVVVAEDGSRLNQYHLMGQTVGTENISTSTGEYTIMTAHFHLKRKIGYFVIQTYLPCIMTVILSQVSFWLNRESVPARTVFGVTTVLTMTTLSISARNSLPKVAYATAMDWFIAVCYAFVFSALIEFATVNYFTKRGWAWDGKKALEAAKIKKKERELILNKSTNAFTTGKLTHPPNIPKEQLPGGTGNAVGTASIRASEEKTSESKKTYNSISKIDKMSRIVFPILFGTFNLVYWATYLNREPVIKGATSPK

[14] = target: GABA-A receptor; anion channel; test: Inhibition of [3H]flunitrazepam binding to GABA-A receptor of rat cerebral membranes; format: cell membranes, Membrane; summary of the method: as §4
[15] = target: T4, Gamma-aminobutyric acid receptor subunit alpha-5; test: Inhibition of [3H]flunitrazepam binding to alpha-5 GABA-A receptor of rat hippocampal membranes; format: cell membranes, Membrane; summary of the method: as §4
[16] = target: T4, Gamma-aminobutyric acid receptor subunit alpha-5; test: Inhibition of [3H]flunitrazepam binding to high affinity GABA-A receptor of rat hippocampal membranes; format: cell membranes, Membrane; summary of the method: as §4
[17] = target: GABA-A receptor; anion channel; test: as §3; format: cell membranes, Membrane; summary of the method: as §4; remark: listed apart in the source

SMILES	Ratio (Homo sapiens)	CD50 (Mus musculus [1])	Ki [2]	Ki [4]	Ki [5]	Ki [6]	Ki [7]	other results
CCOC(=O)c1ncn2c1CN(C)C(=O)c1cc(C#C[Si](C)(C)C)ccc1-2	24	70.9 mg/kg	5 nM	142 nM	114 nM	198 nM		Activity (Mus musculus [3]): 85%
CCOC(=O)c1ncn2c1CN(C)C(=O)c1cc(C#CC[Si](C)(C)C)ccc1-2			> 300 nM	> 300 nM	> 300 nM	> 300 nM	> 300 nM	
CCOC(=O)c1ncn2c1CN(C)C(=O)c1cc(CC)ccc1-2	13.8		1.5 nM	27 nM	176 nM	26.1 nM	20.4 nM	
CN1Cc2c(C(=O)OC(C)(C)C)ncn2-c2ccc(C#C[Si](C)(C)C)cc2C1=O	75.5	2.3 mg/kg	2.61 nM	143 nM	58.6 nM	255 nM	197 nM	Activity (Mus musculus [3]): 22%; ED50 (Mus musculus [8]): 40 mg/kg
Cc1ccc(-c2nc3ccc(C)cn3c2CC(=O)N(C)C)cc1 [ZOLPIDEM]								ED50 (Mus musculus [9]): 7 mg/kg; ED50 (Mus musculus [10]): 0.4 mg/kg
CN1Cc2c(C(=O)OC(C)(C)C)ncn2-c2ccc(Br)cc2C1=O	24		0.5 nM	10.7 nM	9.4 nM	9.2 nM	11.4 nM	
CCOC(=O)c1ncn2c1CN(C)C(=O)c1cc(N=[N+]=[N-])ccc1-2 [Ro-154513]			0.26 nM					
C#Cc1ccc2c(c1)C(=O)N(C)Cc1c(C(=O)OCC)ncn1-2	60	24 mg/kg	0.5 nM	21.4 nM	28.8 nM	25.8 nM	28.4 nM	Activity (Mus musculus [11]): 70%
C#Cc1ccc2c(c1)C(=O)N(C)Cc1c(C(=O)OC(C)(C)C)ncn1-2	67.3	5.9 mg/kg	0.4 nM	26.3 nM	5.1 nM	18.7 nM	26.9 nM	IC50 [12]: 70.7 nM; IC50 [13]: 67.2 nM; Activity (Mus musculus [3]): 80%; IC50 [14]: 79.8 nM; IC50 [15]: 0.33 nM; IC50 [16]: 0.6 nM; IC50 [17]: 85.6 nM
CC#Cc1ccc2c(c1)C(=O)N(C)Cc1c(C(=O)OCC)ncn1-2	6		1.7 nM	22.2 nM	> 100 nM	16.5 nM	10.1 nM	
CCOC(=O)c1ncn2c1CN(C)C(=O)c1cc(F)ccc1-2 [FLUMAZENIL]								ED50 (Mus musculus [9]): 3.8 mg/kg; ED50 (Mus musculus [10]): 2.3 mg/kg
CCc1ccc2c(c1)C(=O)N(C)Cc1c(C(=O)OC(C)(C)C)ncn1-2	8.6		1.7 nM	56 nM	22.9 nM	25.3 nM	14.8 nM	
